# Assay outcomes as filed in PubChem.
# MrgX1 ag: agonists of human MrgX1 receptor, primary screen, HEK293 cells, Fluo-4 calcium flux; Mas-related G-protein coupled receptor member X1 (Homo sapiens), Q96LB2; Fluo-4 calcium fluorescence, agonist mode; hits give high values; B-score at 10 µM; actives 0.44% (n = 310,000); AID 588627, 2011;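 active = calcium response B-score plate-corrected fluorescence ratio at least 3 library SD, with starting fluorescence B-score inside 5 SD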
# Target sequence (Q96LB2 whole entry, looked up): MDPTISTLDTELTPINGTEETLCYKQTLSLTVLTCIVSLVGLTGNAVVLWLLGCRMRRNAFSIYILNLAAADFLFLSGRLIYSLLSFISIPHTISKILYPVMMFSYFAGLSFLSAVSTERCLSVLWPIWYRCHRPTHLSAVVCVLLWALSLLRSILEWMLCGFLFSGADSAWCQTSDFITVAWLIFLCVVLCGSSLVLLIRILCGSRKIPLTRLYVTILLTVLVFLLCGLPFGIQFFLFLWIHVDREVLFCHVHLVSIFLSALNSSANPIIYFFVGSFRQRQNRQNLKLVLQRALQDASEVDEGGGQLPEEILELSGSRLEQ
#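 Material: HEK293 cells stably expressing human MrgX1 receptor | Quantity: 15,000 cells per well | Times: Cells plated overnight, dye loaded 0.5 h 37 °C, 0.5 h room temperature | Measured by: Kinetic Fluo-4 NW fluorescence of intracellular calcium | Control set: Positive and negative controls per plate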
# RGS4 block: RGS4 inhibitors, primary screen, cell-based, HEK293 M3R inducible RGS4, calcium flux; Regulator of G-protein signaling 4 (Homo sapiens), P49798; Fluo-4 calcium flux; hits give high values; triggered by carbachol at its EC20; B-score at 10 µM; actives 0.45% (n = 310,000); AID 463165, 2010;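 active = B-score, a plate-corrected calcium signal, over three deviations above library mean, with baseline fluorescence within five deviations of library mean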;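 also: RGS4 expression induced by doxycycline in cells with stable M3 receptor; B-score is computed from the integrated fluorescence ratio over baseline after carbachol; higher B-score means a larger calcium signal and so more RGS4 inhibition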
# Target sequence (P49798 whole entry, looked up): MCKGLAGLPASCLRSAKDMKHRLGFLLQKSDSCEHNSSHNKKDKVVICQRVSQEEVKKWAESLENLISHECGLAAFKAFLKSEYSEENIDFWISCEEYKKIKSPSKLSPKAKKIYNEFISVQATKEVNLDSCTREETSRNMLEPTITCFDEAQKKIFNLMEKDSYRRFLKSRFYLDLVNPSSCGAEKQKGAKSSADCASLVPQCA
# RGS4 act: RGS4 potentiators or activators, primary screen, cell-based, HEK293 M3R inducible RGS4, calcium flux | carbachol calcium flux Fluo4; hits give low values | B-score at 10 µM | actives 0.92% (n = 310,000);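 active = B-score of the integrated calcium signal more than 4 SD below the library mean, with starting fluorescence not abnormally high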;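 also: negative B-score means reduced calcium response which marks RGS4 activation or potentiation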
#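 Assay system: HEK293 FlpIn-TREx cells, stable M3R, doxycycline-inducible RGS4 / Probe or stimulus: carbachol, ECmax concentration / Times: overnight RGS4 induction, 30 min dye load 37 °C, 20 min compound RT / Signal: kinetic calcium fluorescence imaging with Fluo4-AM dye, 2 µM / Measure: Agonist-evoked peak-minus-minimum fluorescence over baseline, integrated ratio, B score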
# MrgX1 antag: antagonists of human MrgX1 receptor, primary screen, HEK293 cells, Fluo-4 calcium flux; BAM8-22 antagonism; hits give low values; Mas-related G-protein coupled receptor member X1 (Homo sapiens), Q96LB2; actives 1.3% (n = 310,000); B-score at 10 µM;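 active = calcium-response B-score plate-corrected more than 3 library SD below zero, starting fluorescence within 5 deviations, no agonist response on first addition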;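 also: peak minus trough fluorescence over baseline after final BAM8-22 challenge near maximal dose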
# MrgX1 allo act: positive allosteric modulators of MrgX1, primary screen, HEK293 cells, Fluo-4 calcium flux | Mas-related G-protein coupled receptor member X1 (Homo sapiens), Q96LB2 | FDSS; hits give high values | B-score at 10 µM | actives 0.63% (n = 310,000);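 active = plate-corrected calcium response at least 3 library SD above typical, normal starting fluorescence, not activating the receptor alone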;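 also: compound read alongside a low EC10 to EC30 dose of BAM8-22 agonist; peak minus trough fluorescence over baseline measured at the second addition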
# * = called active by the depositor; i = inactive; · = not tested or not shown. Most compounds without a hit are left out; they make up all but 3.5% or so of the library.
SMILES,MrgX1 ag,RGS4 block,RGS4 act,MrgX1 antag,MrgX1 allo act
O=C(CCC(=O)OCC(=O)c1ccc(-c2ccccc2)cc1)Nc1cccc2cccnc12,i,i,i,i,i
N#C[C@H]1C2OC2c2ccccc2N1C(=O)c1ccccc1 (stereo not given in full),i,i,i,-7.9*,i
O=S(=O)(c1ccc(-c2ccon2)s1)N1CCCC1,i,i,i,i,i
COc1cccc(C=O)c1OCCCOc1cccc2cccnc12,33*,i,i,i,i
Cc1ccc(C)c(NC(=S)NCCN(C2CCCCC2)C2CCCC2)c1,i,i,i,i,i
O=[N+]([O-])c1cc([N+](=O)[O-])c(Oc2c(F)cccc2F)cc1NN1CCCCC1,i,i,i,i,i
CCc1ccc(NC(=S)NC2CC3CCCC(C2)N3Cc2ccccc2)cc1 (stereo not given),i,i,-8.7*,i,i
COc1ccc(Cl)cc1C(=O)NNC(=O)COC(=O)CCN=C1NS(=O)(=O)c2ccccc21,i,i,i,i,i
Cc1cc(C)c(-c2csc(NC(=O)c3cc([N+](=O)[O-])ccc3N3CCOCC3)n2)c(C)c1,i,i,-7.9*,i,i
O=C(COC(=O)c1c2ccccc2cc2ccccc12)Nc1ncc(C(F)(F)F)cc1Cl,i,i,-7*,i,i
CCn1c(=O)n(CCc2ccccc2)c(=O)c2c3c(sc21)CCCC3,i,i,i,i,i
COc1ccc(-n2c(O)c(C=Nc3ccccc3)c3ccccc3c2=O)cc1,i,i,i,i,i
O=[N+]([O-])c1cc(C(F)(F)F)ccc1NCCOc1ccccc1,i,i,i,i,9.1*
N/C(=N\OC(=O)c1cccc(Cn2cc(C(F)(F)F)ccc2=O)c1)c1ccc(Cl)cc1,i,i,i,i,i
COc1ccc(-n2c3c(cc(C#N)c2=O)C(=O)CCC3)cc1,i,i,i,i,11*
C[N+](C)(C)CCOC(=O)C1(c2ccccc2)CCCC1,i,i,-8.2*,i,i
CCOC(=O)N1CCN(CC(=O)N2c3ccccc3Sc3ccccc32)CC1,i,i,i,i,i
O=C(N/N=C/c1c(O)ccc2ccccc12)c1cccnc1,i,i,i,-7.6*,i
COc1ccccc1CNC(c1ccccc1)c1ccccc1,i,i,i,i,i
CN(C)c1ccc2nc3ccc(=[N+](C)C)cc-3sc2c1,i,i,-7.5*,i,i
CCOc1ccc(-c2c(C(=O)N/N=C/c3ccoc3)nnn2-c2nonc2N)cc1,i,i,i,i,i
CCOc1nc(-c2ccc(Cl)cc2)nc2ccccc12,i,i,i,i,i
CCCN1Cc2cccc(C(=O)NCCc3cccc(C)c3)c2C1=O,i,i,i,i,i
CCOC(=O)c1cc(-c2cccnc2)nn1-c1ccccc1,i,i,i,i,i
COC(=O)[C@@]1(Cc2ccc(F)cc2)[C@H]2c3cc(C(=O)N(C)C)n(CCc4ccc(OC)c(Br)c4)c3C[C@H]2CN1C(=O)c1ccccc1,i,i,-7.2*,i,i
SMILES,MrgX1 ag,RGS4 block,RGS4 act,MrgX1 antag,MrgX1 allo act
C#CCOCCOCCOCCNc1nc(N2CCN(C(=O)CCCCCCCCCCNC(=O)[C@@H](CCSC)n3cc(CCO)nn3)CC2)nc(N2CCN(C(=O)CCCCCCCCCCNC(=O)[C@H]([C@@H](C)CC)n3cc(CCCCCN)nn3)CC2)n1,i,·,·,i,15*
COc1ccc(OC)c(N/C(=N/C(=S)Nc2ccccc2)Nc2nc(C)cc(C)n2)c1,i,i,i,i,i
Cc1ccc(Cl)cc1NC(=O)N[C@@H](CC(C)C)C(=O)O,i,i,i,i,i
COc1ccc(CN(C)C(=O)Cc2ccc(OC)c(S(=O)(=O)N3CCOCC3)c2)cc1,i,i,i,i,i
O=[N+]([O-])c1cc(C(F)(F)F)cc([N+](=O)[O-])c1N1CCCNCC1,i,i,i,i,i
CCOC(=O)c1cnc2ccc(C(=O)OC)cc2c1NCCc1ccc(OC)c(OC)c1,i,i,i,-6.4*,i
COc1ccccc1CN1CCC(CNS(=O)(=O)c2cc(-c3cc(C)no3)ccc2OC)CC1,i,i,-7.6*,i,i
CC1(C)Cc2noc(N)c2C(C)(C)N1O,i,i,i,-6.3*,i
Cc1occc1C(=O)NC(C)C1CCCO1 (stereo not given),i,i,i,-9.3*,i
CC1CC(C)CN(C(=O)CSc2nc(Cc3cccs3)nc3ccccc23)C1 (stereo not given),i,i,-7.1*,i,i
Cc1ccc(NC(=O)c2ccc3nsnc3c2)c(C)c1,i,i,i,i,i
CC1(C)C2CCC(C2)C1(C)NC(=O)CN1CCCC1 (stereo not given),i,i,i,i,i
OCCC1CN(Cc2nc3ccccc3s2)CCN1C1CCCCC1 (stereo not given),i,i,i,-5.2*,i
COC(=O)c1ccc(NC(=S)Nc2ccc(O)cc2)cc1,i,i,i,i,i
O=C(COc1cccc(NC(=O)c2ccccc2)c1)c1ccccc1,i,i,i,i,i
CC(=O)Nc1ccc(S(=O)(=O)Nc2nc3ccccc3nc2Nc2ccc3ccccc3c2)cc1,i,i,i,i,i
CCCOc1ccc(CSC(=N)N)cc1C(=O)OC,i,i,i,i,i
COc1ccc2ccccc2c1/C=N/NC(=O)c1nnn(-c2nonc2N)c1C(C)C,i,i,-7.1*,i,i
N#CCNC(=O)C1CC(=O)N(CCc2ccc(F)cc2)C1 (stereo not given),i,i,i,i,i
CC(=O)NCCc1c(C)n(Cc2ccccc2)c2ccccc12,i,i,i,i,i
N#CC1=C(N)Oc2cc(N)ccc2C1c1ccc(Cl)cc1 (stereo not given),i,i,i,i,i
O=C(c1ccc(Cl)cc1)C(CN1CCCCC1)c1ccccc1 (stereo not given),i,i,-8.3*,i,i
COc1ccc(-c2nn(-c3ccccc3)cc2/C=N/NC(=O)c2cccc(S(=O)(=O)Nc3ccccc3Cl)c2)cc1,i,i,i,-5*,i
Fc1ccccc1-c1nc2c(s1)CCc1onc(-c3ccc(Br)cc3)c1-2,i,i,i,-5.4*,i
CCOc1ccc(C(C)=O)cc1Cc1c(O)nc(N)[nH]c1=O,i,i,i,-5.2*,i
